Measured values published in ChEMBL document CHEMBL3393009 (J Med Chem, 2015).
pIC50: −log10 of the molar value. Activity calls are given as the source filed them. The rule behind the calls is not given here.

Assays:
[1] = target: T1, Serine/threonine-protein kinase 3 (Homo sapiens, UniProt Q13188); assay: Inhibition of human recombinant MST2 using Ser/Thr peptide 7 substrate after 45 mins by Z-Lyte assay
T1 sequence (Q13188 whole entry): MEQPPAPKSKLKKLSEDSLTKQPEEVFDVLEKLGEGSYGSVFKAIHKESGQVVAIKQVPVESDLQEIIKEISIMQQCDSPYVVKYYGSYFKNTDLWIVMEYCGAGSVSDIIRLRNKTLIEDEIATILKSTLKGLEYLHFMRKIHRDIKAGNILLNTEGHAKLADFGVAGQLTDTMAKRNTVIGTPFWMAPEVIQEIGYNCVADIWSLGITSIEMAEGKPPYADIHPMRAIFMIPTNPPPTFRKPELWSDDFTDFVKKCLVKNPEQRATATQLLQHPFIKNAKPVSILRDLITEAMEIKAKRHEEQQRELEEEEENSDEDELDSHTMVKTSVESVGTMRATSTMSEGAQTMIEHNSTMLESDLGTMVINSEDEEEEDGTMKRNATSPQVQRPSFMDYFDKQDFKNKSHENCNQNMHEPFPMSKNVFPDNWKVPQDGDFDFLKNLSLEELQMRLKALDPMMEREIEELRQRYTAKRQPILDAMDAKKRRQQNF

[2] = Cmax in dog at 5 mg/kg, po; assay type: ADME, organism-based, Canis lupus familiaris; set-up: dose 5 mg/kg, route oral; details: in vivo
[3] = Tmax in dog at 5 mg/kg, po; assay type: ADME, organism-based, Canis lupus familiaris; set-up: dose 5 mg/kg, route oral; details: in vivo
[4] = Oral bioavailability in dog at 5 mg/kg; assay type: ADME, organism-based, Canis lupus familiaris; details: in vivo
[5] = Cmax in non-human primate at 5 mg/kg, po; assay type: ADME, organism-based; set-up: dose 5 mg/kg, route oral; details: monkey, in vivo
[6] = AUC in non-human primate at 5 mg/kg, po; assay type: ADME, organism-based; set-up: dose 5 mg/kg, route oral; details: monkey, plasma
[7] = Half life in non-human primate at 5 mg/kg, po; assay type: ADME, organism-based; set-up: dose 5 mg/kg, route oral; details: monkey, in vivo
Mus musculus = assay: Inhibition of wild type LRRK2 […] phosphorylation in BAC-transgenic C57BL/6J mouse brain at 3 to 100 mg/kg, sc measured after 90 mins post dose; assay type: functional; details: dose mg/kg 3-100; route subcutaneous
Procedure, shortened: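 Mice given compound subcutaneously in 10% NMP/20% SBECD vehicle: four-month-old C57BL/6J (wild type) or seven-month-old LRRK2 BAC-Tg G2019S. Tissues collected 90 min after dose. pS935, and pS1292 (custom antibody) in transgenic brain, read by Western blot of brain/kidney lysates against vehicle controls. Mean ± SEM.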

Rattus norvegicus [8] = assay: Inhibition of LRRK2 […] phosphorylation in Wistar Han rat brain at 6 to 60 mg/kg, po bid for 14 days; assay type: functional; details: dose mg/kg 6-60
Rattus norvegicus [9] = assay: Toxicity in Wistar Han rat assessed as changes in RBC parameters at 6 to 60 mg/kg, po bid for 14 days; assay type: organism-based; set-up: dose 6-60 mg/kg, route oral; details: in vivo, 336 h
Procedure, shortened: (§1)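 Wistar Han rats (200–300 g, 8–11 weeks) dosed by oral gavage twice daily for 14 days. Vehicle: 10% propylene glycol/20% PEG400/70% methylcellulose solution. RBC parameters, electrolytes, food consumption, body weight, clinical chemistry and urinary biomarkers recorded.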

Rattus norvegicus [10] = assay: Toxicity in Wistar Han rat assessed as changes in urinary biomarkers at 6 to 60 mg/kg, po bid for 14 days; assay type: organism-based, Urine; set-up: dose 6-60 mg/kg, route oral; details: in vivo, 336 h; procedure, shortened: as §1
Rattus norvegicus [11] = assay: fCmax in Wistar Han rat at 6 mg/kg, po bid for 14 days; assay type: ADME, organism-based; set-up: dose 6 mg/kg, route oral; details: in vivo, 336 h
[12] = Drug coverage index, ratio fCmax in Wistar Han rat at 6 mg/kg, po bid for 14 days to IC50 for LRRK2 […] phosphorylation in Wistar Han rat brain at 6 to 60 mg/kg, po bid for 14 days; assay type: ADME, organism-based; details: in vivo, 336 h
Procedure, shortened: (§2)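 Wistar Han rats (200–300 g, 8–11 weeks old) were dosed by oral gavage twice daily for 14 days. Vehicle was 10% propylene glycol/20% PEG400/70% 9.5% methocellulose.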

[13] = Drug coverage index, ratio fCmax in Wistar Han rat at 60 mg/kg, po bid for 14 days to IC50 for LRRK2 S395 phosphorylation in Wistar Han rat brain at 6 to 60 mg/kg, po bid for 14 days; assay type: ADME, organism-based; details: in vivo, 336 h; procedure, shortened: as §2
Rattus norvegicus [14] = assay: fAUC in Wistar Han rat at 20 mg/kg, po bid for 14 days; assay type: ADME, organism-based; set-up: dose 20 mg/kg, route oral; details: in vivo, 336 h
Procedure, shortened: (§3)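 Wistar Han rats dosed orally twice daily in 10% propylene glycol/20% PEG400/methylcellulose vehicle. Unbound plasma exposure measured on days 1 and 11.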

Rattus norvegicus [15] = assay: fAUC in Wistar Han rat at 60 mg/kg, po bid for 14 days; assay type: ADME, organism-based; set-up: dose 60 mg/kg, route oral; details: in vivo, 336 h; procedure, shortened: as §3
Rattus norvegicus [16] = assay: Drug coverage index, ratio fAUC in Wistar Han rat at 60 mg/kg, po bid for 14 days to IC50 for LRRK2 […] phosphorylation in Wistar Han rat brain at 6 to 60 mg/kg, po bid for 14 days; assay type: ADME, organism-based; details: in vivo, 336 h; procedure, shortened: as §2
[17] = Apparent permeability from apical to basolateral side by cell based assay; assay type: physicochemical; details: not told
[18] = target: Tyrosine-protein kinase JAK1 (Homo sapiens, UniProt P23458); assay: Inhibition of JAK1 (JH2 domain-pseudokinase) (unknown origin) at 1 uM
Tyrosine-protein kinase JAK1, sequence (P23458 whole entry, the tested form may be a part): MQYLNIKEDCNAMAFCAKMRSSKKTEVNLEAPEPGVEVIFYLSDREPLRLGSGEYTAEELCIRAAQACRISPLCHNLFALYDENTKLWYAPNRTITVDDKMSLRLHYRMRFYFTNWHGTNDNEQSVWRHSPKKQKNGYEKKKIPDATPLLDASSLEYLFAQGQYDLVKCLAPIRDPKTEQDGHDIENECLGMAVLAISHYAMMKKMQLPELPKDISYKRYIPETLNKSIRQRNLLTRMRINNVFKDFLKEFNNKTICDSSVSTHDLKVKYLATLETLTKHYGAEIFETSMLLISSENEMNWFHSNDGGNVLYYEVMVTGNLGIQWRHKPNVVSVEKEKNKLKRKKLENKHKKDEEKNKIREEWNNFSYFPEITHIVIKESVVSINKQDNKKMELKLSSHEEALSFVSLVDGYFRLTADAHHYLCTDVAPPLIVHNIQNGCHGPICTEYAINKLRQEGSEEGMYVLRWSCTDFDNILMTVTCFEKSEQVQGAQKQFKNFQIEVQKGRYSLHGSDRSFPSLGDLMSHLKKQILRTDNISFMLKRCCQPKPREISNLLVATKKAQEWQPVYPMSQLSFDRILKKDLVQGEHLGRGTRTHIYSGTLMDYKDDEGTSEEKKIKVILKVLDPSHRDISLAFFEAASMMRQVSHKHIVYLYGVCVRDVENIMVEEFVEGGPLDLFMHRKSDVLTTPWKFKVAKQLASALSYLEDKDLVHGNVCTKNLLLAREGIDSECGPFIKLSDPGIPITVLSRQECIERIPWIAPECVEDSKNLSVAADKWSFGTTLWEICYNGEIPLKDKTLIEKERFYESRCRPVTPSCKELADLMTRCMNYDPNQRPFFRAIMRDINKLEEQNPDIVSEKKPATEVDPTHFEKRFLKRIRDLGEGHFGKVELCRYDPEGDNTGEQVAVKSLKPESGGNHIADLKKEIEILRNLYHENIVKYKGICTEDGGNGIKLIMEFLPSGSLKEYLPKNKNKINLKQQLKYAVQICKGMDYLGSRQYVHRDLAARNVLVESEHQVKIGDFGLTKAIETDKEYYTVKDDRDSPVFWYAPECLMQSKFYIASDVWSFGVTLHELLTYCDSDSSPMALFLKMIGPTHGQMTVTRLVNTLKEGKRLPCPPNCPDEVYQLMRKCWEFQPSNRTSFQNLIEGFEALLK

In the case of `N#Cc1cccc(-c2c[nH]c3ncnc(N4CCOCC4)c23)c1`, the pIC50 [1] was 7.66, the Cmax [2] was 15 ng/mL and the Tmax [3] was 0.38 h. For the same compound, the bioavailability [4] was 0.6%, the Cmax [5] was 25 ng/mL and the AUC [6] was 78 ng·h/mL. For the same compound, the half-life [7] was 2.27 h, the fIC50 (Mus musculus) was 8 nM and the fIC50 (Rattus norvegicus [8]) was 15 nM. For the same compound, the Activity (Rattus norvegicus [9]) was “Non-toxic”, the Activity (Rattus norvegicus [10]) was “Non-toxic” and the fCmax (Rattus norvegicus [11]) was 86 nM. The Ratio [12] was 6, the Ratio [13] was 70 and the fAUC (Rattus norvegicus [14]) was 4.14 µM·h. For the same compound, the fAUC (Rattus norvegicus [15]) was 11.17 µM·h, the Ratio (Rattus norvegicus [16]) was 31 and the Papp A→B [17] was 27 ×10⁻⁶ cm/s. The inhibition [18] was “inactive”.
